Experimental data published in PMC6215875 (Cancer Science, 2018).
Read-outs that look alike come from different tables or passages of the source.

Key:
[1] = system: GIST48 cells; assay: Cell cycle analysis, GIST48; format: cell-based; conditions: GIST48, 1 μmol/L
Summary of the method: (§1)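 Test compound added at the doses stated, and cells harvested over a time course. Cells washed twice in PBS, fixed overnight in cold 70% ethanol, and pelleted at 5000 g for 5 min. Pellets incubated with 0.2 mg/mL RNase A for 1 h, then stained with 20 μg/mL propidium iodide at room temperature. DNA content read by flow cytometry. Mean ± SE of triplicate experiments.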

[2] = system: GIST430 xenograft; assay: GIST430 xenograft in NOD-SCID mice; format: in vivo; conditions: for KIT and KIT phosphorylation in tumors compared with controls: GIST430 xenograft tumors after treatment, Figure 6B
Summary of the method: (§2)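 Male NOD-SCID mice (6–8 weeks, SPF) received GIST430 cells (2 × 10⁷/mouse) s.c. At 50–100 mm³, vehicle or test compound in 20% (2-hydroxypropyl)-β-cyclodextrin was given orally on days 1–5 weekly for 2 weeks. Controls n=5, treated groups n=6. Tumor volume (length × width² × π/6) and body weight were recorded three times weekly up to 16 days. Comparison: Wilcoxon rank sum.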

[3] = system: advanced GIST; conditions: cited from earlier work; for median PFS: advanced GIST patients
[4] = system: KIT mutants; format: cell-based; conditions: 1 μmol/L; for suppression of KIT activation (phosphorylation): COS-1, 4 double mutations (∆557-558 with V654A, T670I, D820G or N822K); for suppression of KIT phosphorylation: COS-1, single mutations in exons 13, 14, and 17, 30 minutes
[5] = Body weight and survival of GIST430 xenograft mice; format: in vivo; conditions: regorafenib 30 mg/kg; for body weight (mean ± SE): oral, 2 weeks, BPR1J373 50 mg/kg, sunitinib 40 mg/kg
Summary of the method: as §2

[6] = system: GIST430 cells; assay: Cell cycle analysis, GIST430; format: cell-based; conditions: BPR1J373 at 10 nmol/L, 100 nmol/L, and 1 μmol/L
Summary of the method: as §1

[7] = target: KIT mutants (Homo sapiens, UniProt P10721, D816V); conditions: COS-1, D816V in exon 17; cited from earlier work
Chain of KIT mutants (Homo sapiens, UniProt P10721, D816V) (P10721 26-976 D816V): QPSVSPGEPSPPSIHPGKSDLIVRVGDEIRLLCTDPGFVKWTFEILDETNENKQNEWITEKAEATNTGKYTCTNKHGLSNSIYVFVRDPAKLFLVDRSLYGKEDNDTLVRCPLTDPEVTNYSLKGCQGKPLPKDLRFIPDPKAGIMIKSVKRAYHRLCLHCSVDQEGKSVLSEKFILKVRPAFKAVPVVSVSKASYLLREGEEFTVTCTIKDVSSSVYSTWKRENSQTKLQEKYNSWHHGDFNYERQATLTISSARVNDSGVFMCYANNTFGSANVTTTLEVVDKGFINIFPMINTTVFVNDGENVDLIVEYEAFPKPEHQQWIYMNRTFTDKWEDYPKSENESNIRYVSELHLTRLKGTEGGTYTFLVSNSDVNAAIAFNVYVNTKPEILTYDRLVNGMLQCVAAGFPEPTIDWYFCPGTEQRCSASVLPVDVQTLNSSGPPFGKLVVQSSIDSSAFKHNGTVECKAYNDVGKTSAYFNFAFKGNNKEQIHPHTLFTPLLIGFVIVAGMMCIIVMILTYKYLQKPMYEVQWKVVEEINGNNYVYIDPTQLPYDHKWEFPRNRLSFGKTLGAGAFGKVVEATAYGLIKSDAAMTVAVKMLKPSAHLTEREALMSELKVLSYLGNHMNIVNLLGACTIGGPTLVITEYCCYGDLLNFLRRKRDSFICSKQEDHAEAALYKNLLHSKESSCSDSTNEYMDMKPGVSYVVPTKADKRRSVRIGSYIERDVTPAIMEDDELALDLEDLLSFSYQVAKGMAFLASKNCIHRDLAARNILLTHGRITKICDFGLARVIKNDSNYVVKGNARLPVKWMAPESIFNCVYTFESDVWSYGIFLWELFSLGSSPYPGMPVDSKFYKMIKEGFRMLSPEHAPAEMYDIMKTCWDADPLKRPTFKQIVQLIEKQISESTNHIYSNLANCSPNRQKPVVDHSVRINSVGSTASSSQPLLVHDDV

[8] = system: GIST-T1 cells; assay: Cell proliferation assay, GIST-T1; format: cell-based; conditions: imatinib-sensitive GIST-T1, Figure S2A
Summary of the method: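 GIST-T1 cells were grown in RPMI-1640 with 10% FBS at 37°C, 5% CO₂. 4 × 10⁴ cells were exposed to a range of test compound doses for 120 h. They were then stained with methylene blue for 1 h, and absorbance was read at […].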

SMILES	cell cycle change [1]	KIT and KIT phosphorylation in tumors compared with controls [2]	median PFS ([3]; third-line treatment, phase III)	suppression of KIT activation (phosphorylation) [4]	suppression of KIT phosphorylation [4]	body weight (mean ± SE) [5]	mice that died before completion of the experiment ([5]; 6 mice, died at day 14)	cell cycle change [6]	suppression of KIT phosphorylation [7]	disease control rate ([3]; advanced GIST, initial phase II study)	antitumor effect vs control, P (Wilcoxon rank sum test) ([2]; oral, day 1 to day 5 per week for 2 weeks, BPR1J373 50 mg/kg, sunitinib 40 mg/kg)	median PFS ([3]; second-line treatment)	antiproliferative effect [8]
CNC(=O)c1cc(Oc2ccc(NC(=O)Nc3ccc(Cl)c(C(F)(F)F)c3)c(F)c2)ccn1 [Regorafenib]	only a mild increase in subG1 and a mild decrease in S and G2/M proportions	decreased expression levels of KIT and KIT phosphorylation	4.8 months	variable effects	differentially suppressed	28.82 ± 0.52 g	1	did not induce significant cell cycle changes					
Cc1ccc(NC(=O)c2ccc(CN3CCN(C)CC3)cc2)cc1Nc1nccc(-c2cccnc2)n1 [Imatinib]	Neither 1 μmol/L imatinib nor nilotinib induced S or G2/M arrest			variable effects	differentially suppressed				resistant	81.6%			
CCN(CC)CCNC(=O)c1c(C)[nH]c(/C=C2\C(=O)Nc3ccc(F)cc32)c1C [Sunitinib]		decreased expression levels of KIT and KIT phosphorylation		variable effects	differentially suppressed	29.1 ± 1.04 g			resistant		0.03	6.8 months	best antiproliferative effects
Cc1cn(-c2cc(NC(=O)c3ccc(C)c(Nc4nccc(-c5cccnc5)n4)c3)cc(C(F)(F)F)c2)cn1 [Nilotinib]	Neither 1 μmol/L imatinib nor nilotinib induced S or G2/M arrest			variable effects	differentially suppressed				resistant				best antiproliferative effects
